Published values pooled from the literature.
Each line is one published result; the experiments were not run side by side.
BACE1: Beta-secretase 1 (BACE1, Homo sapiens, UniProt P56817)
HLA class I histocompatibility antigen, A alpha chain: HLA class I histocompatibility antigen, A alpha chain (Homo sapiens, UniProt P04439)

| SMILES | target | observed | action | technique | measurement | result |
| --- | --- | --- | --- | --- | --- | --- |
| COc1cc2c(cc1OC)CN(CCc1ccc(NC(=O)c3cccc4c(=O)c5cccc(OC)c5[nH]c34)cc1)CC2 | D(2) dopamine receptor (DRD2, Homo sapiens, UniProt P14416) | cell-free assay | – | – | Ki | 943 nM |
| CCCC[C@H](NC(C)=O)C(=O)N[C@H]1CC(=O)NCCCC[C@@H](C(=O)N2CCC[C@@H]2C(=O)N[C@@H](C(=O)N2CCC[C@@H]2C(N)=O)C(C)C)NC(=O)[C@H](Cc2c[nH]c3ccccc23)NC(=O)[C@H](CCCNC(=N)N)NC(=O)[C@@H](Cc2ccccc2)NC(=O)[C@@H]2CCCN2C1=O | Melanocortin receptor 3 (MC3R, Homo sapiens, UniProt P41968) | cAMP | agonist | – | EC50 | > 1000 nM |
| CCOC(=O)c1ccc(OC(=O)CCCCCN=C(N)N)cc1 | Transmembrane protease serine 6 (Homo sapiens, UniProt Q8IU80) | enzyme activity | inhibitor | – | IC50 | 412 nM |
| C=CCOc1ccc(C(=O)/C=C/c2ccc(OC)cc2)c(OS(=O)(=O)c2ccc(OC)cc2)c1I | BACE1 | enzyme activity | inhibitor | fluorescence | IC50 | 18200 nM |
| CSCC[C@H](NC(=O)[C@@H](N)CCCNC(=N)N)C(=O)N[C@@H](Cc1ccccc1)C(=O)NCC(=O)N1CCC[C@H]1C(=O)N[C@H](C(=O)N[C@@H](CCC(N)=O)C(=O)N[C@H](C(=O)N[C@@H](Cc1ccc(O)cc1)C(=O)O)[C@@H](C)O)C(C)C | HLA class I histocompatibility antigen, A alpha chain | cell-free assay | – | – | IC50 | 45 nM |
| C=CCOc1ccc(C(=O)/C=C/c2cccc(F)c2)c(OS(=O)(=O)c2ccc(F)cc2)c1I | BACE1 | enzyme activity | inhibitor | fluorescence | IC50 | 27800 nM |
| CSCC[C@H](NC(=O)[C@@H](N)CCCCN)C(=O)N[C@@H](Cc1c[nH]c2ccccc12)C(=O)NCC(=O)N[C@@H](CCCCN)C(=O)N1CCC[C@H]1C(=O)N[C@@H](CCSC)C(=O)N[C@H](C(=O)N[C@@H](Cc1ccccc1)C(=O)O)[C@@H](C)O | HLA class I histocompatibility antigen, A alpha chain | cell-free assay | – | – | IC50 | 213 nM |
| COc1cc(C(F)(F)F)c(OC)cc1C1CCCNC1 (stereo not shown) | 5-hydroxytryptamine receptor 2C (Htr2c, Mus musculus, UniProt P34968) | G protein activation | agonist | BRET | EC50 | 30.9 nM |
| CC[C@H](C)[C@H](NC(=O)[C@@H](N)CCCNC(=N)N)C(=O)N[C@@H](Cc1ccc(O)cc1)C(=O)NCC(=O)N1CCC[C@H]1C(=O)N1CCC[C@H]1C(=O)N[C@@H](Cc1c[nH]cn1)C(=O)N[C@@H](CCC(N)=O)C(=O)N[C@@H](Cc1ccccc1)C(=O)O | HLA class I histocompatibility antigen, A alpha chain | cell-free assay | – | – | IC50 | 376 nM |
| C=CCOc1ccc(C(=O)/C=C/c2ccc(OC)cc2)c(OS(=O)(=O)c2ccccc2[N+](=O)[O-])c1I | BACE1 | enzyme activity | inhibitor | fluorescence | IC50 | 23900 nM |
